Data set [1] in a line: Growth inhibition of human 502713 cells at 10 uM by sulforhodamine B assay. Type of data set: functional. Particulars: read-out: GI. In short, it runs like this:
(§1)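 Single-dose 10 µM screen by sulforhodamine B assay, reported as percent inhibition of cell proliferation. Cells grown in medium with 10% heat-inactivated FBS at 37 °C, 5% CO2, and treated at about 70% confluence or in log phase. Compounds dissolved in DMSO; controls received vehicle (<0.5% v/v).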
In general terms: Sulforhodamine B stains cellular protein and so reports cell mass.

The test system of data set [2] is OVCAR-5. The data set can be described thus: Growth inhibition of human OVCAR5 cells at 10 uM by sulforhodamine B assay. The data set is classed as functional. The conditions noted are these: read-out: GI. In short, it runs like this:
as §1

The test system of data set [3] is SK-N-SH. In words: Growth inhibition of human SK-N-SH cells at 10 uM by sulforhodamine B assay. The conditions noted are these: read-out: GI. Type of data set: functional. In short, it runs like this: as §1
Data set [4] relates to HEp-2. In words: Growth inhibition of human Hep2 cells at 10 uM by sulforhodamine B assay. The conditions noted are these: read-out: GI. Type of data set: functional. In short, it runs like this:
as §1

The subject of data set [5] is SW-620. The data set can be described thus: Growth inhibition of human SW620 cells at 10 uM by sulforhodamine B assay. Type of data set: functional. Particulars: read-out: GI. Summed up: as §1
Data set [6] concerns HL-60. The data set can be described thus: Growth inhibition of human HL60 cells after 48 hrs by MTT assay. The conditions noted are these: HL-60, 48 h. The data set is classed as functional, cell-based.
The test system of data set [7] is HCT-15. In words: Growth inhibition of human HCT15 cells at 10 uM by sulforhodamine B assay. The data set is classed as functional. The conditions noted are these: read-out: GI. In short, it runs like this: as §1
The subject of data set [8] is DU-145. In words: Growth inhibition of human DU145 cells at 10 uM by sulforhodamine B assay. Particulars: read-out: GI. The data set is classed as functional. In short, it runs like this:
as §1

In data set [9] the test system is CV-1. In words: Growth inhibition of african green monkey CV1 cells after 48 hrs by MTT assay. Particulars: Chlorocebus aethiops, CV-1, 48 h. The data set is classed as cell-based. On the technique in general: Tetrazolium assays rely on reduction of a dye to a coloured formazan, in cell work by metabolically active cells.
The test system of data set [10] is SiHa. The data set can be described thus: Growth inhibition of human SiHa cells after 48 hrs by MTT assay. Type of data set: functional, cell-based.
Data set [11] relates to A549. The data set can be described thus: Growth inhibition of human A549 cells at 10 uM by sulforhodamine B assay. The data set is classed as functional. Particulars: read-out: GI. In short, it runs like this: as §1
Data set [12] can be described thus: Therapeutic ratio of IC50 for african green monkey CV1 cells to IC50 for human HL60 cells. The data set is classed as ADME, cell-based, HL-60. Particulars: CV1 cells and HL60 cells, read-out: Ratio IC50.
For data set [13], the system named is SiHa. The data set can be described thus: Growth inhibition of human SiHa cells at 10 uM by sulforhodamine B assay. Type of data set: functional. The conditions noted are these: read-out: GI. Summed up: as §1
Data set [14] deals with IMR-32. The data set can be described thus: Growth inhibition of human IMR32 cells at 10 uM by sulforhodamine B assay. Type of data set: functional. Particulars: read-out: GI. In short, it runs like this:
as §1

Data set [15] relates to SiHa. The data set can be described thus: Induction of apoptosis in human SiHa cells assessed as DNA ladder formation at 10 uM after 24 hrs by agarose gel electrophoresis. The data set is classed as functional, cell-based. In short, it runs like this: (§2)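 Cells treated 24 h, then 2 x 10^6 cells lysed (Triton X-100 buffer, pH 8.0) with RNase at 37 °C for 90 min and proteinase-K at 50 °C for 1 h. DNA phenol/chloroform-extracted and ethanol-precipitated, then run on 1.8% agarose at 50 V for 1.5 h in TAE. Ladders viewed under UV.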

The subject of data set [16] is HL-60. The data set can be described thus: Induction of apoptosis in human HL60 cells assessed as DNA ladder formation at 1 uM after 24 hrs by agarose gel electrophoresis. The data set is classed as functional, cell-based. Summed up:
as §2

Data set [17] relates to HL-60. In words: Inhibition of Bcl-2 expression in human HL60 cells at 1 uM after 24 hrs by Western blotting. Type of data set: functional, cell-based. Summed up: (§3)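 HL-60 cells treated 24 h and lysed in RIPA buffer on ice; protein measured by Bradford against a BSA standard. 50 µg resolved by SDS-PAGE and transferred to PVDF, blocked in 5% milk/TBST, then primary antibodies 1:1000 for 2 h and HRP secondary 1:1000 for 1 h. ECL detection with β-actin as loading control; bands quantified by densitometry.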
In general terms: A western blot detects proteins with antibodies after separation by electrophoresis.

Data set [18] deals with HL-60. The data set can be described thus: Induction of apoptosis in human HL60 cells assessed as caspase8 activation using IETD-AFC as substrate at 1 uM after 24 hrs by fluorimetry relative to control. The data set is classed as functional. In short, it runs like this: (§4)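 HL-60 cells (2 x 10^6) treated 24 h, washed and lysed. Caspase-3, -8 and -9 activities in lysates measured fluorometrically with a commercial caspase fluorescent assay kit. Two independent experiments, each in duplicate.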

The test system of data set [19] is HL-60. The data set can be described thus: Induction of apoptosis in human HL60 cells assessed as late apoptotic cells at 1 uM after 24 hrs using Annexin V-FITC and propidium iodide staining by flow cytometry relative to control. Type of data set: functional. Summed up: (§5)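 HL-60 cells (1 x 10^5 per 1.5 mL) treated 24 h, washed twice in PBS and stained in binding buffer with annexin V-FITC and PI. Flow cytometry with FITC in FL-1 (530 nm) and PI in FL-2 (585 nm), using quadrant statistics: lower right taken as apoptotic, upper right as post-apoptotic necrotic. Representative of three independent experiments.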

Data set [20] deals with HL-60. The data set can be described thus: Induction of apoptosis in human HL60 cells assessed as caspase9 activation using LEHD-AMC as substrate at 1 uM after 24 hrs by fluorimetry relative to control. Type of data set: functional. In short, it runs like this: as §4
In data set [21] the test system is HL-60. The data set can be described thus: Induction of NO production in human HL60 cells at 1 uM after 24 hrs using DAF-2DA fluorescent dye based flow cytometric analysis. The data set is classed as functional, cell-based. Summed up: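 HL-60 cells (1 x 10^5 per 1.5 mL) preloaded 30 min with 10 µM DAF-2-DA before treatment. After 24 h exposure, cells were washed and read by flow cytometry in FL-1 as NO-positive population. Mean ± SD of three independent experiments.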

Data set [22] deals with HL-60. The data set can be described thus: Induction of apoptosis in human HL60 cells assessed as PARP cleavage at 1 uM after 24 hrs by Western blotting. The data set is classed as functional, cell-based. In short, it runs like this:
as §3

Data set [23] relates to HL-60. The data set can be described thus: Inhibition of NF-kappaB expression in human HL60 cells at 1 uM after 24 hrs by Western blotting. The data set is classed as functional, cell-based. In short, it runs like this:
as §3

Data set [24] deals with HL-60. In words: Cell cycle arrest in human HL60 cells assessed as accumulation at sub-G0 phase measuring DNA damage at 1 uM after 24 hrs using propidium iodide staining by flow cytometry (reference value: 1%). Type of data set: functional. In short, it runs like this: (§6)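 HL-60 cells (1 x 10^5 per 1.5 mL) treated 24 h, then fixed in 70% cold ethanol at −20 °C overnight. RNase digestion (400 µg/ml) at 37 °C for 45 min, then propidium iodide (10 µg/ml) for 30 min. Flow cytometry on 10,000 events, FL2-A vs FL2-W, with doublet discrimination. Sub-G0 (hypodiploid) peak taken as apoptotic cells. Mean ± SD of three independent experiments.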

The subject of data set [25] is HL-60. The data set can be described thus: Induction of apoptosis in human HL60 cells assessed as increase of reactive oxygen species level at 1 uM after 24 hrs using DCFH-DA fluorescent dye based flow cytometric analysis relative to control. The data set is classed as functional. In short, it runs like this:
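HL-60 cells (1 x 10^5 per 1.5 mL) treated 24 h, then loaded with 10 µM H2DCFDA for 30 min at 37 °C. Washed twice in PBS and read in FL-1 (530 nm). Percentage of DCF-positive cells determined; mean ± SD of three experiments.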

Data set [26] concerns HL-60. In words: Induction of apoptosis in human HL60 cells assessed as early apoptotic cells at 1 uM after 24 hrs using Annexin V-FITC and propidium iodide staining by flow cytometry relative to control. The data set is classed as functional. Summed up:
as §5

In data set [27] the test system is HeLa. The data set can be described thus: Induction of apoptosis in human HeLa cells assessed as DNA ladder formation at 10 uM after 24 hrs by agarose gel electrophoresis. The data set is classed as functional, cell-based. In short, it runs like this:
as §2

Data set [28] concerns HL-60. In words: Cell cycle arrest in human HL60 cells assessed as accumulation at S phase at 1 uM after 24 hrs using propidium iodide staining by flow cytometry. The data set is classed as functional, cell-based. Summed up:
as §6

Data set [29] concerns HL-60. The data set can be described thus: Induction of apoptosis in human HL60 cells assessed as DNA ladder formation at 10 uM after 24 hrs by agarose gel electrophoresis. The data set is classed as functional, cell-based. Summed up:
as §2

Data set [30] relates to HL-60. In words: Cell cycle arrest in human HL60 cells assessed as accumulation at G2/M phase at 1 uM after 24 hrs using propidium iodide staining by flow cytometry. Type of data set: functional, cell-based. Summed up: as §6
In data set [31] the test system is HL-60. The data set can be described thus: Induction of apoptosis in human HL60 cells assessed as non-viable necrotic cells at 1 uM after 24 hrs using Annexin V-FITC and propidium iodide staining by flow cytometry relative to control. Type of data set: functional. Summed up:
as §5

Data set [32] relates to HL-60. In words: Induction of apoptosis in human HL60 cells assessed as caspase3 activation using DEVD-AFC as substrate at 1 uM after 24 hrs by fluorimetry relative to control. Type of data set: functional. In short, it runs like this:
as §4

Data set [33] relates to HL-60. In words: Cell cycle arrest in human HL60 cells assessed as accumulation at G1 phase at 1 uM after 24 hrs using propidium iodide staining by flow cytometry. The data set is classed as functional, cell-based. In short, it runs like this: as §6

Active and inactive are the calls of the source. The rule behind the calls is not given here.

For orientation: IC50 means the midpoint of a concentration-inhibition curve.

Consider `O=C(Nc1nc2ccc([N+](=O)[O-])cc2s1)c1cccnc1Nc1ccc(Cl)cc1`, for which the inhibition of growth at 10 µM came to 63% in data set [1]; 26% in [2]; 48% in data set [3]; 69% in data set [4]; 65% in data set [5]; 66% in data set [7]. In addition, the inhibition of growth at 10 µM worked out at 52% in data set [8], 83% in data set [11], 53% in [13] and 45% in [14]. In addition, the values for the IC50 in data set [6], in data set [9] and in data set [10] were 400 nM, 800 nM and over 50000 nM, respectively. In addition, the selectivity ratio in [12] was found to be 2.

For `COc1ccc(Nc2ncccc2C(=O)Nc2nc3ccc([N+](=O)[O-])cc3s2)cc1`, the outcome in data set [15], in [18], in [20], in data set [21], in data set [27] and in data set [28] was inactive. Further, the result in data set [30], in data set [32] and in data set [33] was inactive. The inhibition of growth at 10 µM in [1] was 59%; in [2] it was 52%; in [3] it was 64%; in [4], 5%; in [5] it was 64%; in data set [7], 47%. Further, the inhibition of growth at 10 µM came to 32% in [8], 3% in [11], 66% in data set [13] and 55% in [14]. Further, the result in data set [16], in data set [22] and in [29] was Active. Besides, the inhibition entry in data set [17] and in data set [23] was “inactive” throughout. Moreover, the Activity is on record as 3% in data set [19]; 22% in data set [24]; 44% in data set [25]; 7% in data set [26]; 14% in data set [31]. The figures for the IC50 in [6], in [9] and in [10] were 700 nM, 10000 nM and 28000 nM, respectively. Besides, the selectivity ratio in data set [12] is 14.

Regarding `CC[C@@]1(O)C(=O)OCc2c1cc1n(c2=O)Cc2cc3ccccc3nc2-1` [CAMPTOTHECIN], the Activity came to 11% in data set [19], 17% in data set [26] and 52% in [31].

Take `COc1ccc(Nc2ncccc2C(=O)Nc2nc3ccc(OC)cc3s2)cc1`: the inhibition of growth at 10 µM in [1] amounted to 21%; in data set [2] it was 8%; in data set [3] it was 44%; in data set [4] it was 0%; in [5], 43%; in [7], 0%. Also, the inhibition of growth at 10 µM in data set [8] was found to be 22%; in data set [11], 20%; in data set [13] it was 55%; in [14] it was 40%.

These data come from ChEMBL document CHEMBL1926589, “2-Anilinonicotinyl linked 2-aminobenzothiazoles and [1,2,4]triazolo[1,5-b] [1,2,4]benzothiadiazine conjugates as potential mitochondrial apoptotic inducers” (Bioorg Med Chem, 2011).
